High-throughput results as filed in PubChem.
CHT inh – inhibitors of human choline transporter CHT; 310,000 tested, 0.86% active; High affinity choline transporter 1 (Homo sapiens), Q9GZV3; B-score at 10 µM; CHT-expressing cells, membrane potential dye, choline response; active compounds read low;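 active = B-score over 3 SD under the library average, and starting fluorescence ratio not unusually high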;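 also: choline stimulus applied at its EC90 after an EC20 pre-addition; B-score computed on integrated fluorescence ratio after choline addition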
PHOSPHO1 inh – PubChem AID 1565 | recombinant PHOSPHO1, absorbance phosphatase assay | inhibition, % at 13.3 µM | 290,000 tested, 1.1% active; in the data active = inhibition above about 60%
Target sequence (Q8TCT1 whole entry, looked up): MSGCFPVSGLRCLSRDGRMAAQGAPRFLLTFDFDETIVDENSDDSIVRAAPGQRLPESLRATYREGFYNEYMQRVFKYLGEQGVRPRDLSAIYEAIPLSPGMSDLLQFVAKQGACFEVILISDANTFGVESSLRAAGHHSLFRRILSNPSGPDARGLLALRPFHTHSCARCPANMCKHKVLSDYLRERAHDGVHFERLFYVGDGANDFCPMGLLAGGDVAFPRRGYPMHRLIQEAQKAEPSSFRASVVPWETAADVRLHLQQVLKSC
Hep lipid drop – inhibitors of hepatocyte lipid droplet formation, primary screen, imaging, high-throughput imaging, BODIPY stain. inhibition, % at 6.5 µM. AML12 mouse hepatocytes, oleate lipid droplets. 240,000 tested, 0.4% active;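 active = lipid droplet intensity inhibited by at least 50%, with more than 500 cells counted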
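System: AML12 hepatocytes (mouse). Probe or stimulus: oleic acid at 100 µM to induce lipid droplet formation. Times: overnight treatment with compound plus oleate. Detection: Image-based BODIPY and DAPI two-channel analysis. Evaluation: percent inhibition of filter-corrected integrated lipid droplet intensity per well.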
HSF1 inhib – HSF1 inhibitors in luciferase reporter cells, primary screen, cell-based, NIH3T3, luminescence; NIH3T3-HGL HSE-luciferase, MG132-induced, luminescence 8 h; active compounds read low; activity change, negative = inhibition, % at 7.5 µM (by protocol); 300,000 tested, 0.77% active; AID 2098, 2009;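 active = more than half of replicate wells show activity change below -50%, luminescence cut by over half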;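 also: luciferase reports HSF-1 transcriptional activity via heat shock element; 0% = median of DMSO wells and -100% = zero luminescence signal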
HSF1 activator – HSF-1 activators, primary screen, NIH3T3-HGL cells, MG132 stress, luminescence, single point; 300,000 tested, 1.7% active; NIH3T3-HGL HSF-1 luciferase reporter, 8 h; 100% = twice DMSO control signal; activation, % at 9 µM;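 active = mean replicate activation of at least 50% with a set share of replicates each reaching 50%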;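 also: 0% = median of the neutral control wells and 100% = twice that signal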
CHT allo act – CHT positive allosteric modulators, primary screen, cell-based, membrane potential dye, choline EC20; High affinity choline transporter 1 (Homo sapiens), Q9GZV3; CHT-expressing cells; active compounds read high; LV-AA mutant CHT in HEK293 cells; B-score at 10 µM; 310,000 tested, 0.49% active; AID 488977, 2010;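 active = initial fluorescence not abnormally high and integrated response B-score, plate-corrected, over 3 SD above library mean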
* = called active by the depositor; i = inactive; . = not tested or not shown. An excerpt weighted towards active compounds, which were near 4.9% of everything screened.

SMILES	CHT inh	PHOSPHO1 inh	Hep lipid drop	HSF1 inhib	HSF1 activator	CHT allo act
COc1ccc(C(=O)COC(=O)c2cc3ccccc3oc2=O)c(OC)c1	i	.	.	4.0	-1.3	i
COC(C(=O)Nc1ccnn1C1CCN(C(=O)c2cccc(F)c2)CC1)c1ccccc1 (configuration not stated)	i	49.6	-3.4	4.3	8.2	i
CC1(C)Oc2ccc3ccc(=O)oc3c2-c2cnoc21	i	94.6*	0.1	3.1	19.1	i
C[C@H](NC(=O)[C@@H]1Cc2ccccc2CN1C(=O)OC(C)(C)C)C(=O)NC1CCCCC1	i	27.3	10.0	-1.4	-6.0	i
O=C(CSc1nnc(SCc2ccccc2)s1)N/N=C/c1ccc(C(=O)O)cc1	i	19.7	1.6	-2.8	1.1	i
CCOC(=O)c1c(C)oc2c1c(C(c1cccnc1)N1CCOCC1)c(O)c1ccccc12 (configuration not stated)	i	78.7*	.	2.0	0.7	i
CC(C)c1ccc(NC2CCCN(C(=O)c3cnc4ccccn4c3=O)C2)cc1 (configuration not stated)	i	46.6	-12.0	2.0	-3.9	i
CC1(C)Oc2ccc3ccc(=O)oc3c2/C(=C/N)C1=O	i	72.9*	.	-8.4	-6.9	i
Cc1ccc(C(=O)CSc2n[nH]c(C)n2)cc1	i	92.3*	.	0.5	8.0	i
CCc1cc(-c2n[nH]c(=S)n2-c2cccc(C)c2)cs1	i	92.4*	14.8	10.5	30.0	i
Cc1c(Cl)cccc1NC(=S)N1CCN(c2ccc([N+](=O)[O-])cn2)CC1	i	27.3	15.1	-3.6	7.9	i
CCOC(=O)c1ccc(NS(=O)(=O)c2ccc3[nH]c(=O)[nH]c3c2)cc1	i	63.2*	3.5	-12.9	-14.6	i
Cc1cc(C)c(C(=O)/C=C/c2cccc3ccccc23)c(=O)[nH]1	i	-27.0	10.8	65.4	83.8*	i
CCCCOc1ccc(C(=O)N/N=C/c2cn[nH]c2-c2ccc(OC)c(OC)c2)cc1	i	4.9	-6.0	17.3	54.1*	i
CC(C)N(Cc1cnn(C)c1)C(=O)C1CCC(=O)N(CCc2cccc(F)c2)C1 (configuration not stated)	i	61.0*	-2.5	5.3	32.4	i
C=CCn1c(COc2ccccc2)nnc1SCC(=O)Nc1ccc2c(c1)OCCO2	i	28.8	.	4.0	9.3	i
Nn1c(-c2cccs2)nc2sc3c(c2c1=O)CCCC3	i	20.8	.	44.2	70.3*	i
Cc1csc(SCc2nnc(-c3ccccc3Br)o2)n1	i	30.3	.	22.6	32.5	i
CC(C)N(Cc1ccccc1)S(=O)(=O)N(C)C	i	25.1	-0.8	-2.6	-6.9	i
CC(=O)Nc1ccc(-c2csc(N/N=C(/C)c3ccccc3)n2)cc1	i	22.5	-11.6	0.7	8.7	i
CCC1(C)Cc2c(C#N)c(N)n(-c3ccccc3)c(=O)c2CO1 (configuration not stated)	i	10.5	-24.5	-13.3	-31.8	i
O=C(CCn1c(=O)oc2ccc(Cl)cc21)N1CCN(Cc2ccccc2)CC1	i	50.4	6.8	-2.3	0.4	i
O=C(COc1ccc(Cl)cc1Cl)N(c1ccccn1)C1CCCCC1	i	-26.8	-56.4	-2.2	-6.4	i
Fc1ccccc1SCc1nnc(-c2ccccc2Br)o1	i	-10.0	1.1	41.4	79.3*	i
COc1ccc(C(=O)O/N=C(\N)c2ccccc2Cl)cc1OC	i	15.6	-6.5	14.4	9.1	i
Cc1ccc(S(=O)(=O)Cn2nnnc2CN(Cc2ccco2)CC2CCCO2)cc1 (configuration not stated)	i	-10.7	-28.0	19.6	58.9*	i
